In ChEMBL document CHEMBL1759938, “Antioxidant xanthone derivatives induce cell cycle arrest and apoptosis and enhance cell death induced by cisplatin in NTUB1 cells associated with ROS” (Eur J Med Chem, 2011):
The source made the active and inactive calls. The rule behind the calls is not given here.

Assays:
[1] = target: Xanthine dehydrogenase/oxidase (Homo sapiens, UniProt P47989); assay: Inhibition of xanthine oxidase activity assessed as uric acid formation pretreated for 15 mins before substrate addition measured after 5 mins; details: for inhibition (INH): 5 min
[2] = Antioxidant activity assessed as ABTS radical scavenging activity; type: functional
Summary of the method: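 ABTS (7 mM in deionized water) was mixed with 2.45 mM potassium persulfate to form the radical cation. 180 µL of this solution was combined with 40 µL of sample, and absorbance was read at 630 nm. Vitamin E served as positive control. Mean ± s.e.m., n = 3.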

[3] = Antioxidant activity against oxide-induced pBR322 DNA damage at 300 uM by agarose gel electrophoresis; type: functional
Summary of the method: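 Supercoiled pBR322 plasmid DNA (500 ng) in phosphate buffer pH 7.4, exposed for 20 min to superoxide generated by xanthine/xanthine oxidase, with or without test agent at 300 µM. SOD and quercetin were positive controls. Strand breaks were resolved by gel electrophoresis.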

[4] = Cytotoxicity against human NTUB1 cells after 72 hrs by MTT assay; type: functional, cell-based; details: NTUB1, 72 h
Summary of the method: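 NTUB1 cells in RPMI 1640 with 10% FBS were seeded at 1 × 10³ cells/well and left overnight at 37 °C. They were then exposed to graded concentrations for 72 h. MTT was added; plates were spun, the medium removed and DMSO added, and absorbance read at 540 nm. Viability is the ratio to untreated control, and IC50 was taken from the curve. Mean ± S.D., n = 3.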

[5] = Cell cycle arrest in human NTUB1 cells assessed as accumulation in subG1 phase at 60 uM after 24 hrs using propidium iodide by FACS analysis; type: functional, cell-based
Summary of the method: (§1)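 NTUB1 bladder carcinoma cells (3 × 10⁵ or 8 × 10⁵ per 10 cm dish) were exposed to 40 or 60 µM for 24 h. Cells were trypsinized, fixed in ice-cold methanol at −20 °C overnight, and stained with 50 µg/mL propidium iodide for 30 min at room temperature. DNA content was measured by flow cytometry, with the sub-G1 fraction taken as apoptosis. Three independent experiments.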

NTUB1 [6] = assay: Induction of apoptosis in human NTUB1 cells assessed as increase in ROS level at 40 uM after 24 hrs by flow cytometry; type: functional, cell-based
Summary of the method: (§2)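 NTUB1 cells in 6-well plates were treated for 24 h at 20 or 40 µM. Controls were 1 mM NAC and 10 µM cisplatin. 10 µM DCFH-DA was added 30 min before harvest; cells were then trypsinized and washed in PBS. DCF green fluorescence was read by flow cytometry through a 525 nm band-pass filter and expressed relative to control. Mean ± S.D., n = 3.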

[7] = Cytotoxicity against human SV-HUC1 cells at 0.3 to 50 uM after 72 hrs by MTT assay; type: cell-based; details: sv-huc1, 72 h
Summary of the method: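 SV-HUC1 cells (SV40-immortalized human uroepithelium), grown in F12 with 10% FBS, were seeded at 1 × 10³ cells/well and left overnight. Graded concentrations were applied for 72 h at 37 °C. Read-out was MTT formazan dissolved in DMSO, absorbance at 540 nm. Viability is expressed relative to untreated control. Mean ± S.D., n = 3.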

[8] = Induction of apoptosis in human NTUB1 cells assessed as increase in ROS level at 20 to 40 uM after 24 hrs by flow cytometry relative to control; type: functional; summary of the method: as §2
[9] = Cell cycle arrest in human NTUB1 cells assessed as accumulation in subG1 phase at 40 uM after 24 hrs using propidium iodide by FACS analysis; type: functional, cell-based; summary of the method: as §1
NTUB1 [10] = assay: Induction of apoptosis in human NTUB1 cells assessed as increase in ROS level at 20 uM after 24 hrs by flow cytometry; type: functional, cell-based; summary of the method: as §2

Xanthine dehydrogenase/oxidase, sequence (P47989 whole entry): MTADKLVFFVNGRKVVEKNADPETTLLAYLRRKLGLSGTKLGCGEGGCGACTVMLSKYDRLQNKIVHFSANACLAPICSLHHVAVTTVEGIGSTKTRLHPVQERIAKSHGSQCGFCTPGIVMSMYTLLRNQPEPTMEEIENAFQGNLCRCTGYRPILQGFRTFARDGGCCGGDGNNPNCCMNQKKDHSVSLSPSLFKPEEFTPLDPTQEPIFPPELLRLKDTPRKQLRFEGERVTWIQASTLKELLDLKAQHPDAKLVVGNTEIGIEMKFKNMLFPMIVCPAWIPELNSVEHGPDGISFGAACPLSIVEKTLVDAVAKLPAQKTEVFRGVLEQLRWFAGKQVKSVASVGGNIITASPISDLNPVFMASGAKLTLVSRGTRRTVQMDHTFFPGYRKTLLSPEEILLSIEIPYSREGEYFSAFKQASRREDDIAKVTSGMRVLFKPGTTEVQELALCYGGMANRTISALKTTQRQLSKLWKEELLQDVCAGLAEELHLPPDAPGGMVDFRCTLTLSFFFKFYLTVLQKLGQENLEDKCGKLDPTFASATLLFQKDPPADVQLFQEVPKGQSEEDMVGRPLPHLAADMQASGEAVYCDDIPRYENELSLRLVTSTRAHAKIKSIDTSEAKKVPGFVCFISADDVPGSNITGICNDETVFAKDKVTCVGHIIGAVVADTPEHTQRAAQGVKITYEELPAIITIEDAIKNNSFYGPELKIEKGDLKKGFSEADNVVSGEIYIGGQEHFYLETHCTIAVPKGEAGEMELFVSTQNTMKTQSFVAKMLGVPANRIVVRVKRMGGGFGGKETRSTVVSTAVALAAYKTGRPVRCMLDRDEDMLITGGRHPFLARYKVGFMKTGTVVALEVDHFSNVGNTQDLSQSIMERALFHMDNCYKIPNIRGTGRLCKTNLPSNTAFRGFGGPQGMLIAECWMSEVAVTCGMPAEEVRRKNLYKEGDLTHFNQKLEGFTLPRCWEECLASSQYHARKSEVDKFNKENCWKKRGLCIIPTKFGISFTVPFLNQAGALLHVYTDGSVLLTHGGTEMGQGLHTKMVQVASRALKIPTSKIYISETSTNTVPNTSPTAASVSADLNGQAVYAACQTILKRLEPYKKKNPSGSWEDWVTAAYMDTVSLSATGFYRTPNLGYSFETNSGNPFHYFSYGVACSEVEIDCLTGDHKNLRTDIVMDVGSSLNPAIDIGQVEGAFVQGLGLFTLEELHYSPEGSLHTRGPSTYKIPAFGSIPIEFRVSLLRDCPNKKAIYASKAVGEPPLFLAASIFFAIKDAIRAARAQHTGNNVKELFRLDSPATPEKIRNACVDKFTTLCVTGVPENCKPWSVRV

IC50 [1]	inhibition (INH) [1]	IC50 ([2]; read-out: IC50)	Compound	Activity [3]	also measured
109 µM	Dose-dependent effect	75.1 µM	O=c1c2ccccc2oc2cc(OCCCN3CCNCC3)ccc12	Active	
91.9 µM	Dose-dependent effect	65 µM	O=c1c2ccc(O)cc2oc2cc(OCCCN3CCNCC3)ccc12		
44.3 µM	Dose-dependent effect	76.5 µM	CN1CCN(CCCOc2ccc3c(=O)c4ccc(O)cc4oc3c2)CC1		
72.9 µM	Dose-dependent effect	106 µM	O=c1c2ccc(O)cc2oc2cc(OCCCNC3CCCCC3)ccc12	Active	
68.8 µM	Dose-dependent effect	88.8 µM	O=c1c2ccc(O)cc2oc2cc(OCCCN3CCCC3)ccc12	Active	
65.5 µM	Dose-dependent effect		O=c1c2ccccc2oc2cc(OCCCN3CCCC3)ccc12	Active	IC50 [2]: Not Active

Second part, the compound before the results:

Compound	IC50 [1]	inhibition (INH) [1]	IC50 ([2]; read-out: IC50)	Activity [3]	also measured
O=c1c2ccc(O)cc2oc2cc(OCCCN3CCCCC3)ccc12	82.3 µM	Dose-dependent effect	69.3 µM	Active	IC50 [4]: 35.1 µM; Activity [5]: Active; Activity (NTUB1 [6]): Active; Activity [7]: Non-toxic; Activity [8]: 250%
Oc1ncnc2[nH]ncc12 [ALLOPURINOL]		Dose-dependent effect			
CN1CCN(CCCOc2ccc3c(=O)c4ccccc4oc3c2)CC1	47.3 µM	Dose-dependent effect	152 µM	Active	
O=c1c2ccccc2oc2cc(OCCCN3CCCCC3)ccc12	37.8 µM	Dose-dependent effect	90 µM	Active	IC50 [4]: 31.2 µM; Activity [9]: Active; Activity (NTUB1 [10]): Active; Activity [8]: 250%
CCN(CC)CCCOc1ccc2c(=O)c3ccc(O)cc3oc2c1	53.5 µM	Dose-dependent effect	80.5 µM		
O=c1c2ccc(O)cc2oc2cc(OCCCNC3CC3)ccc12	63 µM	Dose-dependent effect	108 µM	Active	
CCN(CC)CCCOc1ccc2c(=O)c3ccccc3oc2c1	56.5 µM	Dose-dependent effect	84.9 µM	Active	
VITAMIN E			77.2 µM		
